Columns and labels:
[1] = biological target: T1, Cytochrome P450 1B1 (Homo sapiens, UniProt Q16678); experiment: Inhibition of human microsomal CYP1B1-dependent ethoxyresorufin-O-deethylase activity at 10 nM preincubated for 5 mins followed by NADPH regenerating solution and substrate addition measured over 6 mins by spectrofluorimetric analysis; details: 0.1 h, 0.01 µM
T1 sequence (Q16678 whole entry): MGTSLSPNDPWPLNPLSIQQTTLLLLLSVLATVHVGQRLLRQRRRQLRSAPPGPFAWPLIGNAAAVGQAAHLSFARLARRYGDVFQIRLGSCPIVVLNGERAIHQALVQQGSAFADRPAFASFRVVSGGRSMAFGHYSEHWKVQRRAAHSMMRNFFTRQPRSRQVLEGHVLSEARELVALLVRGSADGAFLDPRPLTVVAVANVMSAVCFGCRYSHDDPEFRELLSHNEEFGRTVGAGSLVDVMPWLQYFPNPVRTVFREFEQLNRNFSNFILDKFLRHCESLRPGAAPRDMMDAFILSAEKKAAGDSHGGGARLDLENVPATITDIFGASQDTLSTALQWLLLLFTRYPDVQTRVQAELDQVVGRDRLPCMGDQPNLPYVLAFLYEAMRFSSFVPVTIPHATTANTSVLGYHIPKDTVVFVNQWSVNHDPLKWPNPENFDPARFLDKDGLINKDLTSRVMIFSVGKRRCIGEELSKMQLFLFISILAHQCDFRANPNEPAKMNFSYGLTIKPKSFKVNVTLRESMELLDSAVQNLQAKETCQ
Method in brief: (§1)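 Microsomal P450 in 0.1 M potassium phosphate pH 7.6 with MgCl2 and 10 nM inhibitor in DMSO, 2 mL final. Preincubated 5 min at 37 °C either with NADPH-regenerating solution, or without it, with NADPH then added at start. Reaction started with ethoxyresorufin (final 5 µM). Resorufin formation followed 6 min at 37 °C.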

[2] = biological target: T2, Cytochrome P450 1A2 (Homo sapiens, UniProt P05177); experiment: Inhibition of human microsomal CYP1A2-dependent methoxyresorufin-O-demethylase activity at 10 nM measured over 6 mins by spectrofluorimetric analysis in absence of NADPH regenerating solution; details: 0.1 h, 0.01 µM
T2 sequence (P05177 whole entry): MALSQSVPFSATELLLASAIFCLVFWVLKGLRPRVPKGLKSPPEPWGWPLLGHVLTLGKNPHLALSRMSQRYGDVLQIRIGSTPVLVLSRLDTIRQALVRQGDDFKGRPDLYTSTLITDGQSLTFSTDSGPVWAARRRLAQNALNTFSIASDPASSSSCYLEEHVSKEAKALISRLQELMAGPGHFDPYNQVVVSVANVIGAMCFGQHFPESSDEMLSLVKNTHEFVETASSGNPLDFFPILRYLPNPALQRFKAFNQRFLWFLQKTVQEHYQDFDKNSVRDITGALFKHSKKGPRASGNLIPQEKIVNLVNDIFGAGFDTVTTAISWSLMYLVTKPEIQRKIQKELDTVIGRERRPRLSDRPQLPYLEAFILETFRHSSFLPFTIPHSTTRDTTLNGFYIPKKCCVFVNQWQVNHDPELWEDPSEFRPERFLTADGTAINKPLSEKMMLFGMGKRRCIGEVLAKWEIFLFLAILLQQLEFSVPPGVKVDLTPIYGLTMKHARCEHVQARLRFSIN

[3] = biological target: T1, Cytochrome P450 1B1; experiment: Inhibition of human microsomal CYP1B1-dependent ethoxyresorufin-O-deethylase activity by spectrofluorimetric analysis in presence of NADPH regenerating solution
Method in brief: (§2)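 Microsomal P450 (final 5 nM) in 0.1 M potassium phosphate pH 7.6 with MgCl2 at 37 °C. Substrate final 5 µM: ethoxyresorufin for 1A1/1B1, methoxyresorufin for 1A2. Ki was taken as the x-intercept of Dixon plots (1/v0 vs [I]). Mean ± SD of three independent experiments. Selectivity ratios are ratios of these Ki.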

[4] = biological target: T1, Cytochrome P450 1B1; experiment: Inhibition of human microsomal CYP1B1-dependent ethoxyresorufin-O-deethylase activity at 10 nM measured over 6 mins by spectrofluorimetric analysis in absence of NADPH regenerating solution; details: 0.1 h, 0.01 µM; method in brief: as §1
[5] = biological target: T2, Cytochrome P450 1A2; experiment: Inhibition of human microsomal CYP1A2-dependent methoxyresorufin-O-demethylase activity measured over 6 mins by spectrofluorimetric analysis; details: 0.1 h
Method in brief: as §2, with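 “1A2. […]” for “1A2.”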

[6] = biological target: T3, CYP1A2 (Homo sapiens, UniProt P05177); experiment: Time-dependent inhibition of human microsomal CYP1A2-dependent methoxyresorufin-O-demethylase activity by spectrofluorimetric analysis in presence of NADPH regenerating solution; details: human microsomal CYP1A2, probe methoxyresorufin (O-demethylation)
T3 sequence (P05177 whole entry): T2 sequence (P05177 whole entry)
Method in brief: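 1A2 MROD run with NADPH at 0.0125, 0.025, 0.05 and 0.1 µM inhibitor, product monitored continuously over 6 min. Activity at different times came from first derivatives of product curves, expressed as % of control remaining. KI and limiting kinact were derived from the resulting linear plot.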

[7] = species: Homo sapiens; experiment: Selectivity ratio of Ki for human microsomal CYP1B1 to Ki for human microsomal CYP1A2
Method in brief: as §2, with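 “1A2. […]” for “1A2.”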

[8] = biological target: T3, CYP1A2; experiment: Inhibition of human microsomal CYP1A2-dependent methoxyresorufin-O-demethylase activity at 10 nM preincubated for 5 mins followed by NADPH regenerating solution and substrate addition measured over 6 mins by spectrofluorimetric analysis relative to control; details: human microsomal CYP1A2, probe methoxyresorufin (O-demethylation)
[9] = biological target: T4, Cytochrome P450 1A1 (Homo sapiens, UniProt P04798); experiment: Inhibition of human microsomal CYP1A1-dependent ethoxyresorufin-O-deethylase activity at 10 nM measured over 6 mins by spectrofluorimetric analysis in absence of NADPH regenerating solution; details: 0.1 h, 0.01 µM; method in brief: as §1
T4 sequence (P04798 whole entry): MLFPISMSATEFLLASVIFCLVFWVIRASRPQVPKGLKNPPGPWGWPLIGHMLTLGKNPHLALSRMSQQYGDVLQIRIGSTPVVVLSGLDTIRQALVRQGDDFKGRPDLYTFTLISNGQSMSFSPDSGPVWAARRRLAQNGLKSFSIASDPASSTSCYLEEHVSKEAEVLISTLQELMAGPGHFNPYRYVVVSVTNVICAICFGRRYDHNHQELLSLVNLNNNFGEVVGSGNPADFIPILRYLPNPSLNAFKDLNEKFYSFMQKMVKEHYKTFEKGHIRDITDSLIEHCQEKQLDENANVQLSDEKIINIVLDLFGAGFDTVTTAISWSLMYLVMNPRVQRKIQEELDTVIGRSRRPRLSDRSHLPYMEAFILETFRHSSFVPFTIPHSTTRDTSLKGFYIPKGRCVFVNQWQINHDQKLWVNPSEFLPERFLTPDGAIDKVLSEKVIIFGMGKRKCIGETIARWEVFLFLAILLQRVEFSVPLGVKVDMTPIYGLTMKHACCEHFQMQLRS

- inhibition (INH) [1]: Not Active
- inhibition (INH) [2]: Active
- Ki [3]: 180 nM
- inhibition (INH) [4]: Not Active
- inhibition (INH) [5]: Dose-dependent effect
- kinact [6]: 0.007 s⁻¹
- Ratio Ki [7]: 6
- inhibition at 0.1 h, 0.01 µM [8]: > 90%
- inhibition (INH) [9]: Not Active
Compound: Cc1cc2c(ccc3c(=O)cc(-c4ccccc4)oc32)o1

Source: ChEMBL document CHEMBL3600302, “A Ligand-Based Drug Design. Discovery of 4-Trifluoromethyl-7,8-pyranocoumarin as a Selective Inhibitor of Human Cytochrome P450 1A2” (J Med Chem, 2015)
